Screening results deposited in PubChem BioAssay by several laboratories.
Rows were chosen to be rich in hits. Some 3.9% of all compounds tested hit in one or more screens of this group.
HSF1 inh – HSF1 inhibitors in luciferase reporter cells, primary screen, cell-based, NIH3T3, luminescence; NIH3T3-HGL HSE-luciferase, MG132-induced, luminescence 8 h; stronger effect = lower value; activity change, negative = inhibition, % at 7.5 µM (by protocol); actives 0.77% (n = 300,000);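 active means more than half of replicate wells show activity change below -50%, luminescence cut by over half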;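 further: luciferase reports HSF-1 transcriptional activity via heat shock element; 0% = median of DMSO wells and -100% = zero luminescence signal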
core dimer inh – inhibitors of HCV core protein dimerization, primary screen, biochemical, TR-FRET, high-throughput | TR-FRET GST/Flag-core106 dimerization, 1536-well | inhibition, % at 5 µM | actives 0.33% (n = 300,000);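 active means inhibition above the mean of all tested compounds plus 3 SD, set per screening campaign, cut at about 45% in these data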
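Assay system: Tagged HCV core106 pair (GST and Flag) | Buffer or medium: KF-containing HEPES buffer, pH 7.45, DTT, CHAPS, BSA | Also added: Eu donor and XL665 acceptor anti-tag antibodies | Dosing: One concentration, 5 µM, in 0.5% DMSO | Timing: 4 h at 22.5 °C | Technique: TR-FRET 671 and 617 nm emission | Repeats: Singlicate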
DNA FID counter – compounds displacing fluorescent DNA intercalator, primary screen, artefact control for HCV NS3 helicase inhibitor project, biochemical, FID fluorescence | DNA fluorescent intercalator displacement | inhibition, % at 7.9 µM | actives 0.17% (n = 290,000) | AID 1845, 2009; in the data active means inhibition above about 37%;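 further: 0% = vehicle and 100% = reference compound; higher means more ethidium bromide displaced from hairpin DNA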
HSF1 activator – HSF-1 activators, primary screen, NIH3T3-HGL cells, MG132 stress, luminescence, single point | activation, % at 9 µM | actives 1.7% (n = 300,000) | NIH3T3-HGL HSF-1 luciferase reporter, 8 h; 100% = twice DMSO control signal | AID 504408, 2011;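 active means mean replicate activation of at least 50% with a set share of replicates each reaching 50%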;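 further: 0% = median of the neutral control wells and 100% = twice that signal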
HSP90 inh – HSP90 inhibitors, primary screen, cell lysate, luminescence; Rabbit reticulocyte lysate, luciferase refolding luminescence, 3 h; actives 0.91% (n = 290,000); inhibition, % at 5.6 µM;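 active means inhibition above the screen-wide mean plus 3 SD, computed separately per campaign, cut at about 16% in these data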;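 further: 0% = DMSO wells and 100% = 60 µM geldanamycin wells; inhibitors lower the luminescence because luciferase stays unfolded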
NS3 helicase inh – inhibitors of HCV NS3 helicase, primary screen, biochemical, Cy5 molecular beacon fluorescence; Hepatitis C virus NS3 helicase; inhibition, % at 10.9 µM; NS3 helicase DNA unwinding; actives 0.56% (n = 290,000);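 active means inhibition above the mean of all tested compounds plus 3 SD, set per campaign, cut at about 35% in these data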;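 further: 0% = DMSO wells and 100% = thioflavine S control wells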
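System: NS3 helicase fragment of HCV / Schedule: 1 h at 25 °C / Control set: DMSO alone as 0% and 110 µM thioflavine S as 100% / Reagent: Cy5/quencher beacon DNA duplex and ATP to start / Technique: Cy5 fluorescence / Replication: singlicate / Evaluation: % inhibition of end-to-start signal ratio versus controls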
Starred values were filed as active, the others as inactive; . = no result shown.

SMILES	HSF1 inh	core dimer inh	DNA FID counter	HSF1 activator	HSP90 inh	NS3 helicase inh
Cc1cc(C(=O)CS(=O)(=O)c2ccc(Cl)cc2)cc(C)c1O	4.4	-13.1	-5.6	29.3	6.3	7.6
COC(=O)c1ccc(NC(=S)NC(=O)C2CCC2)cc1	13.8	-2.0	-13.1	-3.5	-6.5	2.3
COc1cccc2cc(C(=O)NCc3ccco3)c(=Nc3ccc(C(=O)O)cc3)oc12	-63.2*	-1.4	-2.1	-69.3	-3.7	-1.3
O=C(Nc1ccc(Br)cc1Cl)c1ccc2c(=O)n3c(nc2c1)CCC3	31.2	22.6	.	55.2*	.	.
O=C1CC(C(=O)Nc2ncccn2)C(c2ccccc2)O1 (centres undefined)	1.3	-1.0	1.1	-10.8	-2.0	2.5
C=CCn1c(C)cc(C2=NNC(=Nc3ccc(C)cc3)SC2)c1C	-0.8	43.0	-6.0	-3.5	2.5	5.0
Cc1cc(-c2nnc(SCC(=O)Nc3ccccc3C(F)(F)F)o2)c(C)n1-c1ccccc1	-56.0*	7.2	-9.7	-59.4	8.7	4.8
CC(C)c1nnc(NC(=O)C2CCN(C(=O)c3ccco3)CC2)s1	-64.0*	6.8	-17.8	-70.8	0.6	6.8
COc1cc(C=C(c2nc3ccccc3s2)c2nc3ccccc3s2)ccc1O	14.3	17.1	-24.0	17.2	-5.0	-0.6
CN(CC(=O)Nc1ccc(S(N)(=O)=O)cc1)c1ccccc1	5.4	-6.5	-1.3	11.9	-1.5	7.8
O=c1cc(CSc2nnc(-c3cccs3)n2Cc2ccccc2)nc2sc3ccccc3n12	-4.3	59.6*	-34.3	0.3	6.4	0.1
COc1ccc(CCNC(=O)C2CCN(C(=O)c3ccc([N+](=O)[O-])cc3)CC2)cc1	-6.9	2.0	-14.4	-20.7	2.4	-5.4
CCOc1cc(N(CC)CC)ccc1/C=C(/C#N)c1nc2ccccc2[nH]1	-6.8	10.6	-2.7	-16.7	17.9*	6.7
CSc1nsc(SCC(=O)Nc2ccc(F)cc2F)n1	11.9	-5.1	-5.2	10.5	-0.1	-5.3
CCCCCOC(=O)c1[nH]c2c(c1C)C(=O)C(C(=O)OC)C(C)C2 (centres undefined)	57.1	0.7	-20.9	76.2*	-6.0	-7.8
CCOc1ccc(Oc2c(/C=N/NC(=O)C3CC3)c(C)nn2-c2ccccc2)cc1	5.8	4.6	-14.9	8.2	3.8	4.1
O=C(NC1CCCCC1)N1CCN(c2ncccn2)CC1	.	-1.4	-9.1	.	0.5	-3.0
Cc1cccc(OCC(=O)Nc2cccc(C(=O)NCC(C)C)c2)c1	-80.6*	3.0	-20.3	-85.3	-1.8	-7.9
CCN(CC)c1ccc(/C=C2/SC(=O)N(C(C)C)C2=O)o1	142.0	.	-33.3	209.2*	2.4	28.0
COC(=O)c1ccc(-n2cncn2)c(F)c1	-7.3	-3.3	0.2	-8.4	0.2	2.8
CCCCSc1ncc(C(=O)OCC)c(N)n1	31.2	-2.3	-3.8	64.2*	3.7	9.1
O=C(O)c1csc(-c2ccccc2)n1	-42.7	0.3	2.6	-55.4	-0.2	-4.9
CC1(C)c2[nH]c3ccccc3c2C[C@H]2C(=O)N(CCCO)CC(=O)N21	-7.5	2.1	-11.1	5.9	-0.8	1.9
C/C(=N/NC(=O)c1cc(-c2ccc(Cl)s2)[nH]n1)c1ccco1	5.1	-6.6	-15.0	45.3	4.3	13.2
CCC1=C(OC(=O)N(CC)CC)N2C(=O)OC(=NCCc3c[nH]c4ccccc34)[C@]2(C)[C@H]2C1=CC[C@H]1C(=O)N(C)C(=O)[C@H]12	2.0	-10.9	.	14.8	.	.
O=C(c1ccc(Cl)cc1Cl)N1CCC(C(=O)N2CCOCC2)CC1	0.3	-1.6	-9.8	-5.7	1.0	4.5
Cc1cc(OCc2cc(C(=O)NC3CCC3)no2)cc(C)c1Cl	1.2	-5.1	-25.5	15.5	1.4	-11.7
O=C(OCn1ncc(Cl)c(Cl)c1=O)c1ccccc1Cl	-94.5*	13.8	-5.1	-95.4	-1.5	-2.2
COC(=O)C1=NN(C(=O)c2ccc(C)cc2)C(O)(c2ccc(Cl)cc2)C1 (centres undefined)	119.7	-4.5	-37.2	147.4*	-0.2	23.7
